How the values were obtained:
P388 [1] = experiment: Compound (6.4 mg/kg) was tested in vivo against P388 lymphocytic leukemia screen for Median survival time; format: functional, Mus musculus
In short: (§1)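 Murine P388 lymphocytic leukemia, tumour implanted ip and drug also given ip; testing at Bristol-Myers. Median survival time recorded at the optimal dose (mg/kg per dose) beside concurrently run mitomycin C control; %T/C = treated median survival/control median survival × 100.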

P388 [2] = experiment: Minimum effective dose observed for the substrate; format: functional; settings: Mus musculus, read-out: MED
In short: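 Same ip P388 leukemia model with ip dosing; minimum effective dose taken as lowest mg/kg per dose giving %T/C ≥ 125, with concurrent mitomycin C values.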

P388 [3] = experiment: Compound (25.6 mg/kg) was tested in vivo against P388 lymphocytic leukemia screen for Median survival time; format: functional, Mus musculus; in short: as §1
P388 [4] = experiment: Compound (51.2 mg/kg) was tested in vivo against P388 lymphocytic leukemia screen for Median survival time; format: functional, Mus musculus; in short: as §1

SMILES: CO[C@@]12[C@H](COC(N)=O)c3c(O)c(/N=N/C(=O)c4cccs4)c(C)c(O)c3N1C[C@@H]1N[C@@H]12
- T/C (P388 [1]): 140%
- minimal effective dose (P388 [2]): 0.8 mg/kg

SMILES: CO[C@@]12[C@H](COC(N)=O)c3c(O)c(/N=N/C(=O)c4cccnc4)c(C)c(O)c3N1C[C@@H]1N[C@@H]12
- minimal effective dose (P388 [2]): 12.8 mg/kg
- T/C (P388 [3]): 150%

SMILES: CO[C@@]12[C@H](COC(N)=O)c3c(O)c(/N=N/C(=O)OC(C)(C)C)c(C)c(O)c3N1C[C@@H]1N[C@@H]12
- minimal effective dose (P388 [2]): 0.8 mg/kg
- T/C (P388 [3]): 160%

SMILES: CCOC(=O)/N=N/c1c(C)c(O)c2c(c1O)[C@@H](COC(N)=O)[C@@]1(OC)[C@H]3N[C@H]3CN21
- minimal effective dose (P388 [2]): 0.8 mg/kg
- T/C (P388 [3]): 180%

SMILES: CO[C@@]12[C@H](COC(N)=O)c3c(O)c(/N=N/C(=O)OCC4c5ccccc5-c5ccccc54)c(C)c(O)c3N1C[C@@H]1N[C@@H]12
- minimal effective dose (P388 [2]): 0.8 mg/kg
- T/C (P388 [3]): 195%

SMILES: CO[C@@]12[C@H](COC(N)=O)c3c(O)c(/N=N/C(=O)c4ccccc4)c(C)c(O)c3N1C[C@@H]1N[C@@H]12
- minimal effective dose (P388 [2]): 0.8 mg/kg
- T/C (P388 [3]): 150%

SMILES: CO[C@@]12[C@H](COC(N)=O)c3c(O)c(/N=N/C(=O)OCc4ccccc4)c(C)c(O)c3N1C[C@@H]1N[C@@H]12
- T/C (P388 [1]): 185%
- minimal effective dose (P388 [2]): 1.6 mg/kg

SMILES: CO[C@@]12[C@H](COC(N)=O)c3c(O)c(/N=N/C(C)=O)c(C)c(O)c3N1C[C@@H]1N[C@@H]12
- minimal effective dose (P388 [2]): 1.6 mg/kg
- T/C (P388 [4]): 190%

— ChEMBL document CHEMBL1124331, “Mitomycin C analogues with a substituted hydrazine at position 7. Synthesis, spectral properties, and biological activity” (1989)
